Assay [1] has as its target T1, PKCθC1B wild-type (Mus musculus, UniProt Q02111).
T1 sequence (Q02111 232-281): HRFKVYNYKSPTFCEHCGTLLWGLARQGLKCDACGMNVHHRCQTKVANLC
The experiment in a line: [3H]PDBu binding assay. Conditions: for Ki/Kd / Ki: PKCθ C1B WT; for Ki/Kd: Ki of the diacylglycerol over Kd of PDBu; for Ki: competition of [3H]PDBu binding, mean ± S.E.M. An outline of the steps:
(§1)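 GST-cleaved mouse PKCθ C1B (residues 232–281), E. coli-expressed, affinity/gel-filtration purified. PEG-precipitation [3H]PDBu binding; Kd from saturable plus linear non-specific fit. Ki: [3H]PDBu at 2–5-fold each construct's Kd, DOG or SAG 1–100000 nM, dried from chloroform with phospholipid, sonicated. PS dependence: total phospholipid 100 μg/ml, PS 0–100%, remainder PC, relative to 100% PS. Means ± S.E.M., three independent experiments.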

In assay [2] the target is T2, PKCθC1B Y239A (Mus musculus, UniProt Q02111, Y239A).
T2 sequence (Q02111 232-281 Y239A): T1 sequence (Q02111 232-281) with Y8A
The experiment in a line: [3H]PDBu binding assay. The note with it: for Ki/Kd / Ki: PKCθ C1B Y239A; for Ki/Kd: Ki of the diacylglycerol over Kd of PDBu; for Ki: competition of [3H]PDBu binding, mean ± S.E.M.; for reduction in binding affinity compared with the wild-type: Y239A vs wild-type PKCθC1B (Kd for PDBu, Ki for DOG/SAG). The method in brief: as §1

Assay [3] deals with T3, PKCθC1B T243A (Mus musculus, UniProt Q02111, T243A).
T3 sequence (Q02111 232-281 T243A): T1 sequence (Q02111 232-281) with T12A
The assay is described as follows: [3H]PDBu binding assay. The note with it: for Ki/Kd / Ki: PKCθ C1B T243A; for Ki/Kd: Ki of the diacylglycerol over Kd of PDBu; for Ki: competition of [3H]PDBu binding, mean ± S.E.M.; for reduction in binding affinity compared with the wild-type: T243A vs wild-type PKCθC1B (Kd for PDBu, Ki for DOG/SAG). An outline of the steps:
as §1

The target of assay [4] is T4, PKCθC1B W253G (Mus musculus, UniProt Q02111, W253G).
T4 sequence (Q02111 232-281 W253G): T1 sequence (Q02111 232-281) with W22G
The experiment in a line: [3H]PDBu binding assay. Conditions: for Ki/Kd / Ki: PKCθ C1B W253G; for Ki/Kd: Ki of the diacylglycerol over Kd of PDBu; for Ki: competition of [3H]PDBu binding, mean ± S.E.M.; for reduction in binding affinity compared with the wild-type: W253G vs wild-type PKCθC1B (Kd for PDBu, Ki for DOG/SAG).

Assay [5] has as its target T5, PKCθC1B L255G (Mus musculus, UniProt Q02111, L255G).
T5 sequence (Q02111 232-281 L255G): T1 sequence (Q02111 232-281) with L24G
The assay is described as follows: [3H]PDBu binding assay. The note with it: for reduction in binding affinity compared with the wild-type: L255G vs wild-type PKCθC1B (Kd for PDBu, Ki for DOG/SAG); for Ki/Kd / Ki: PKCθ C1B L255G; for Ki/Kd: Ki of the diacylglycerol over Kd of PDBu; for Ki: competition of [3H]PDBu binding, mean ± S.E.M. The method in brief:
as §1

The target of assay [6] is T6, PKCθC1B Q258G (Mus musculus, UniProt Q02111, Q258G).
T6 sequence (Q02111 232-281 Q258G): T1 sequence (Q02111 232-281) with Q27G
The experiment in a line: [3H]PDBu binding assay. The note with it: for Ki/Kd / Ki: PKCθ C1B Q258G; for Ki/Kd: Ki of the diacylglycerol over Kd of PDBu; for Ki: competition of [3H]PDBu binding, mean ± S.E.M.; for reduction in binding affinity compared with the wild-type: Q258G vs wild-type PKCθC1B (Kd for PDBu, Ki for DOG/SAG). An outline of the steps: as §1

For assay [7], the target named is full-length PKCθ Y239A (Mus musculus, UniProt Q02111, Y239A). The experiment in a line: Membrane translocation in HEK-293 cells. It counts as cell-based. Conditions: 250 nM DOG, 2 h.
Chain of full-length PKCθ Y239A (Q02111 whole entry Y239A): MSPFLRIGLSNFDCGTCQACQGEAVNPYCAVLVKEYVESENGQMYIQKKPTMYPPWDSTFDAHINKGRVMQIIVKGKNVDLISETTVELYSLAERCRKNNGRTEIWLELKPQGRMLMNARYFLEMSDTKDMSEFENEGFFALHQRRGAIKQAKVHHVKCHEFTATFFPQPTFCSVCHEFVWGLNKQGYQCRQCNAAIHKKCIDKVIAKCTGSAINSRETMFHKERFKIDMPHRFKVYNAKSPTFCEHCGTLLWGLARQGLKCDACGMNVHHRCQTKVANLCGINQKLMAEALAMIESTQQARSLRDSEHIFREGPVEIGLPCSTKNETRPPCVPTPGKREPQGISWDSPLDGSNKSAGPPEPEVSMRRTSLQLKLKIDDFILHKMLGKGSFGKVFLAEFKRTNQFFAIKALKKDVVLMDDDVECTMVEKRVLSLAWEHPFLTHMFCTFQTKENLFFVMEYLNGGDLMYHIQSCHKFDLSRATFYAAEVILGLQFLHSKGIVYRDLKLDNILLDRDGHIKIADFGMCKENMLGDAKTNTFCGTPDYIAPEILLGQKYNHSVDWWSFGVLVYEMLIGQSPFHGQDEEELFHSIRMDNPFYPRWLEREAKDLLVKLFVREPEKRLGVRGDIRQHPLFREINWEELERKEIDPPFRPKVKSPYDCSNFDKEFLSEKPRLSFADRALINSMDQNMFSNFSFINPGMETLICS
The target in assay [8] is full-length PKCθ T243A (Mus musculus, UniProt Q02111, T243A). The experiment in a line: Membrane translocation in HEK-293 cells. The note with it: 250 nM DOG, 2 h. The format is cell-based.
Chain of full-length PKCθ T243A (Q02111 whole entry T243A): as the sequence (Q02111 whole entry Y239A) above, with A239Y, T243A counted along it
The target in assay [9] is full-length PKCθ W253G (Mus musculus, UniProt Q02111, W253G). The assay is described as follows: Membrane translocation in HEK-293 cells. It counts as cell-based. Conditions: 250 nM DOG, 2 h.
Chain of full-length PKCθ W253G (Q02111 whole entry W253G): as the sequence (Q02111 whole entry Y239A) above, with A239Y, W253G counted along it
The target of assay [10] is full-length PKCθ L255G (Mus musculus, UniProt Q02111, L255G). The experiment in a line: Membrane translocation in HEK-293 cells. The format is cell-based. Conditions: 250 nM DOG, 2 h.
Chain of full-length PKCθ L255G (Q02111 whole entry L255G): as the sequence (Q02111 whole entry Y239A) above, with A239Y, L255G counted along it
Assay [11] concerns the target full-length PKCθ Q258G (Mus musculus, UniProt Q02111, Q258G). The assay is described as follows: Membrane translocation in HEK-293 cells. Conditions: 250 nM DOG, 2 h. It counts as cell-based.

Where a chain is given by its changes, count along the chain named. Values joined by “and” are separate entries in the source; they are usually repeats but may differ in a detail not shown here. Equal values may be shown once.

Chain of full-length PKCθ Q258G (Q02111 whole entry Q258G): as the sequence (Q02111 whole entry Y239A) above, with A239Y, Q258G counted along it

With `CCCCCCCC(=O)OC[C@H](CO)OC(=O)CCCCCCC` [DOG, sn-1,2-dioctanoylglycerol], the Ki/Kd turned out to be 41 in assay [1]; 26 in assay [2]; 34 in [3]; 159 in [4]; 17 in assay [5]; 3 in [6]. The Ki (commonly a measure of affinity in units of concentration, obtained from inhibition or displacement) in assay [1] turned out to be 16.1 ± 0.7 nM; in assay [2], 86 ± 15 nM; in assay [3], 21.5 ± 1.8 nM; in [4], 470 ± 69 nM; in assay [5], 76 ± 24 nM; in assay [6], 1840 ± 320 nM. Also, the “reduction in binding affinity compared with the wild-type” value in assay [2] is 5.34 fold; in assay [3], 1.34 fold; in assay [4], 29.2 fold and 29 fold; in [5], 4.72 fold; in [6], 114 fold. Besides, in [4] (W253G vs wild-type), the “greater loss of affinity for DOG than for PDBu caused by W253G” value is 4 fold. Also, the “reduction in membrane translocation compared with the wild-type” value amounted to 12.0% in assay [7]; 8.98% in assay [8]; 5.9% in assay [9]; 15.4% in [10]; 15.9% in [11].

On to `CCCCC/C=C\C/C=C\C/C=C\C/C=C\CCCC(=O)OC(CO)COC(=O)CCCCCCCCCCCCCCCCC` (centres unmarked) [SAG, sn-1-stearoyl 2-arachidonyl glycerol], for which the “stronger binding affinity for SAG than for DOG” value in assay [1] (C1B domain of PKCθ) amounted to 2 fold. Besides, the Ki/Kd is on record as 22 in [1]; 11 in [2]; 9 in assay [3]; 92 in [4]; 16 in assay [5]; 3 in assay [6]. Moreover, the Ki is 8.7 ± 2 nM in [1]; 35.1 ± 5.1 nM in assay [2]; 5.5 ± 1.5 nM in assay [3]; 271 ± 22 nM in assay [4]; 71 ± 10 nM in [5]; 2260 ± 330 nM in [6]. The “reduction in binding affinity compared with the wild-type” value is 4.13 fold in [2]; 0.63 fold in [3]; 31.1 fold and 31 fold in assay [4]; 8.16 fold in assay [5]; 260 fold in [6].

Values taken from publication PMC6988732 (The Biochemical journal, 2013).
